Test results taken from ChEMBL document CHEMBL4513216, “Probing the Open Global Health Chemical Diversity Library for Multistage-Active Starting Points for Next-Generation Antimalarials” (ACS Infect Dis, 2020).

Assay: Toxicity liver stage against HepG2, at 10uM
Format: cell-based
Design: test concentration 10 uM, cell line HepG2-A16-CD81EGFP
Conditions: human, HepG2-A16-CD81EGFP cells; read-out: INHIBITION
Procedure, shortened: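 Uninfected HepG2-A16-CD81EGFP cells, 3 × 10^3 per well, 1536-well, plated on prespotted compound at 10 μM final, parasite-free screening media added to match infected plates; puromycin 10 μM positive, DMSO 0.5% negative; run in parallel with 48 h PbLuc assay at 37 °C, 5% CO2; viability by CellTiter-Glo luminescence, normalized to controls.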

SMILES | cytotoxicity at 10 µM
Cc1cccnc1CCNC(=O)CC1C(=O)NCCN1CCC(C)C (stereo not given) | 9.01%
O=C(NCCc1nnc2n1CCC2)c1ccccc1OC1CCCC1 | -2.27%
COc1ccc(F)c(CN2CCCC(O)(CNC3CCCCC3)C2=O)c1 (stereo not given) | 8.28%
CN(C)C(=O)[C@@H]1CCO[C@@H]2CCN(Cc3ccc4c(c3)OCO4)C[C@@H]21 | -3.76%
Cc1cnn(CC2CCCN2C(=O)c2nccc3ccccc23)c1 (stereo not given) | -2.14%
CC(C)N(Cc1ccccc1)C(=O)c1cc(C2CCCN2C)ccn1 (stereo not given) | -18.7%
O=S(=O)(Cc1ccccc1)N1CCCn2cnc(CN3CCCC3)c2C1 | 3.3%
CCc1nnc(NC(=O)N(CCOC)Cc2ccc(C)o2)s1 | -18.8%
Cn1cnc(S(=O)(=O)N2CCN(Cc3ccco3)CC2)c1Cl | -3.85%
CN1CCC(N(C)CCC(=O)N2CCN(Cc3cccc(F)c3)CC2)C1 (stereo not given) | -3.41%
CS(=O)(=O)NCc1ncn2c1CN(C(=O)C1CCCO1)CCC2 (stereo not given) | -110%
CC(=O)N1CCN(CCNC(=O)c2nc3ccccc3c(=O)[nH]2)CC1 | 6.45%
COCc1ccccc1C(=O)N1CCn2c(nnc2C(C)C)C1 | 2.91%
CCC1c2cccn2CCN1C(=O)c1cc(OC)nc(OC)n1 (stereo not given) | 15%
CCN1CC(O)CN(C(=O)c2ccc(SC)cc2)CC1=O (stereo not given) | 6.88%
COCCCN1C(=O)CC(N2CCN(c3ccc(F)cc3)CC2)C1=O (stereo not given) | 2.57%
O=C(NC1CCN(c2ncccn2)CC1)c1cccc(-n2ccnc2)c1 | -1.17%
N#Cc1ccc(CN2CCCCC2Cn2cccn2)cc1 (stereo not given) | -8.96%
COCCCC1CCCN(C(=O)CCc2csc(N)n2)C1 (stereo not given) | -2.66%
O=C(Nc1ccc(CCN2CCC(O)CC2)cc1)C1CCCOC1 (stereo not given) | -4.81%
N#Cc1cccc(S(=O)(=O)Nc2c(F)cccc2N2CCCC2)c1 | 2.62%
COCc1nc(C(=O)NS(=O)(=O)c2ccc(C)s2)cs1 | -4.61%

SMILES | cytotoxicity at 10 µM
CCCn1ccc2cc(NC(=O)CC3CCCO3)ccc21 (stereo not given) | -3.45%
N#CCCN(CCC#N)C(=O)c1ccc(COc2ccccc2C#N)o1 | -16.6%
COc1cc(S(=O)(=O)N2CCc3ccc(F)cc32)cc(C(=O)O)c1OC | 7.12%
Cc1ccc(=O)n(CC2(O)CCN(Cc3cc(C)c(O)c(C)c3)CC2)n1 | 1.7%
O=C(Nc1ccc2c(c1)OCO2)Nc1cnn(C2CCOCC2)c1 | -8.54%
COC1(CNS(=O)(=O)c2ccccc2Cl)CCSC1 (stereo not given) | -7.48%
Cc1cc(C)c2c(N(C)CC3CCN(CC(C)C)C3)ncnc2n1 (stereo not given) | 1.61%
CC(C)N(C)Cc1cn2c(n1)CN(C(=O)Cc1ccccc1)CC2 | -135%
Cc1ccc(C(CNC(=O)c2cc(CC(C)C)nn2C)N(C)C)cc1 (stereo not given) | -3.34%
Cn1cc(CN2CCN(Cc3nccn3C)CC2)cn1 | 15.5%
Oc1ccc(N2CCN(Cc3ccc(F)cc3Br)CC2)cc1 | -13.2%
CC(NC(=O)NCCNc1ncccn1)c1cccs1 (stereo not given) | -0.447%
CC(CCN1CCC(n2cc(CCO)nn2)CC1)c1ccccc1 (stereo not given) | 3.23%
O=C(Cc1ccsc1)N1CCCC(c2n[nH]c3ncccc23)C1 (stereo not given) | -6.8%
Cc1cccc(NS(=O)(=O)c2cc(C(=O)O)oc2C)c1 | -9.15%
Cc1ccc(NC(=O)NCC2CCS(=O)(=O)C2)cc1Cl (stereo not given) | 6.93%
CN1CCCC2(CCN(C(=O)Cn3ncc4ccccc4c3=O)C2)C1=O (stereo not given) | 1.57%
COc1ccc(NC(C)c2nnnn2-c2ccccc2)cc1F (stereo not given) | 12.1%
O=C(Nc1ccccn1)c1ccc(F)c(S(=O)(=O)NC2CC2)c1 | 4.37%
Cc1cc(CN(C)C(=O)c2cc3c([nH]c2=O)CCCC3=O)no1 | -3.59%
CC(=O)N1N=C(COc2ccc(Cl)cc2)OC1c1ccccc1 (stereo not given) | 9.87%
COCC(NC(=O)c1cc(C)n(C)n1)c1cccc(C(F)(F)F)c1 (stereo not given) | 9.43%

SMILES | cytotoxicity at 10 µM
O=C(c1ccc(F)c(F)c1)N1CCCCC1c1nc[nH]n1 (stereo not given) | -7.47%
Cc1ncc(C(=O)N2CCCC2c2c(C)nn(C)c2C)s1 (stereo not given) | 1.51%
Cn1c(=O)ccn(CC(=O)N2CCCC(n3cccn3)C2)c1=O (stereo not given) | -8.92%
O=C(CCCOc1ccccc1Cl)N1CCCC(n2cncn2)C1 (stereo not given) | -0.0868%
COCCN1CC(Nc2nc(C(C)C)nc3c2cnn3C)CC1=O (stereo not given) | -1.52%
CCN1CCc2cc(-c3cncn3CCNC3CCS(=O)(=O)C3)ccc21 (stereo not given) | -1.59%
CC(C)NC(=O)Cn1cc(OCc2ccc(F)cc2)c(=O)cc1CO | 4.74%
CCN(Cc1c(F)cccc1Cl)c1cc(C2CCNCC2)nc(C)n1 | 5.16%
CN(C)CCN1C[C@@H]2CN(c3ccccc3)C[C@@H]2C1=O | -94%
O=C(C1CC1)N1CCC(O)(CN2CCN(c3ccccc3)CC2)C1 (stereo not given) | -3.3%
CN(C)CCNC(=O)CC1CCN(c2cccnn2)CC1 | 6.04%
CCc1cc(N[C@H](C(N)=O)C(C)C)n2nc(C)c(C)c2n1 | 5.88%
Cc1sc(NS(=O)(=O)c2ccccc2)nc1C(=O)NC1CC1 | 5.73%
Cc1cnc(C(=O)N2CCN3C[C@H](OCc4cccnc4)C[C@H]3C2)cn1 | -59.7%
Cc1c(C(=O)NC2CCCOC2)nnn1-c1ccc(Cl)cc1F (stereo not given) | 8.55%
c1coc(CNc2nnc(Cc3ccsc3)o2)c1 | -2.28%
Cc1nc(C)c(C)c(N(C)CCCc2nccn2C)n1 | 8.52%
N#Cc1cccc(CN2CCN(Cc3cscn3)CC2)c1 | 1.16%
Cc1cc2nc(SCC(=O)N3CCCC3)n(-c3ccccc3)c(=O)c2[nH]1 | -6.34%
CCn1cc(C(=O)Nc2ccccc2C(=O)OC)cn1 | -7.25%
COc1ccc(CNCc2c(C)nc3sc(C)cn23)c(OC)c1OC | -1.99%
O=C1[C@@H]2CN(Cc3ccccn3)C[C@H]2CCN1c1cncnc1 | -115%

SMILES | cytotoxicity at 10 µM
Cc1cc(NCC2CCCO2)cc(=O)n1C (stereo not given) | -8.19%
CCc1cc(N2CCNCC2)n2nc(C)c(C)c2n1 | -2.59%
CCN1CCn2nc(CCC(=O)N3CCCC3)cc2C1 | 0.685%
CCCc1noc(C(C)N2CCN(c3ccc(C#N)cn3)CC2)n1 (stereo not given) | -0.487%
Cc1nn(C)c(C)c1C1CCCN1C(=O)c1cnccn1 (stereo not given) | -15.7%
CN1CCN(c2ccc(Br)cc2NC(=O)c2ccco2)CC1 | -6.09%
O=C(c1cnn(-c2ccccc2)n1)N1CCCC(n2cccn2)C1 (stereo not given) | 1.13%
Cc1ccoc1C(=O)NCCOc1ccc(C(F)(F)F)cn1 | -4.02%
Cc1cc(CNC(=O)[C@H]2CCCCN2C(=O)OC(C)(C)C)on1 | -0.82%
CCOC(C)c1nccn1Cc1cc(C)on1 (stereo not given) | 8.41%
CC(Nc1ncnc2c1CCNCC2)c1nc2c(s1)CCCC2 (stereo not given) | 1.28%
CC(C)n1[nH]c(=O)c2c1NC(=O)CC2C1CCCCC1 (stereo not given) | -12.9%
COCc1cc(CNC(=O)c2cc(NC(C)=O)ccc2Cl)n[nH]1 | 5.3%
Cn1nc(C(=O)N2CC(Oc3nc4c(Cl)cccc4s3)C2)ccc1=O | 1.48%
CC(=O)NCc1ccc(C(=O)N2CCCC2c2cnn(C)c2)s1 (stereo not given) | -13.6%
COCC(=O)N(C)Cc1nc(N2CCCC2)ncc1-c1ccncc1 | 12.3%
O=C(NCCOc1ccccc1)NCC(O)c1cccs1 (stereo not given) | -7.83%
COCCNC(=O)C1CN(Cc2nccs2)Cc2ccnn2C1 (stereo not given) | -72.7%
CC(C)(C)C(=O)N1CCCN(c2ncnc3nc(N)ccc23)CC1 | 3.39%
O=C(c1ccccn1)N1CCCN(Cc2nnc(C3CC3)o2)CC1 | 5.25%
CC(C)NC(=O)c1nnn(-c2cccc(C(F)(F)F)c2)c1C1CC1 | -19%
C=c1ncsc1=C1NN=C(C2CCCN2C(=O)CCn2ccc(C)n2)O1 (stereo not given) | 1.66%

SMILES | cytotoxicity at 10 µM
Cc1nc(C)c(CC(=O)NCc2ccc(F)cc2)s1 | 8.05%
COc1c(CNCC(O)c2cccc(F)c2)c(C)nn1C (stereo not given) | -6.41%
CCS(=O)(=O)N1C[C@@H]2CN(Cc3cccs3)CCO[C@@H]2C1 | -138%
CN1CC(=O)N(c2cccc(F)c2)CC12CCN(CC1CCOCC1)C2 (stereo not given) | 0.887%
CN(C)C1CCCN(C(=O)c2cccc(-c3ncc[nH]3)c2)CC1 (stereo not given) | 4.2%
N[C@@H]1c2ccccc2C2(CCN(C(=O)c3ccccc3O)CC2)[C@H]1O | 6.38%
c1ccc(-c2cc(CN3C[C@H]4CC[C@@H](C3)N(CC3CCC3)C4)on2)cc1 | 3.27%
Cc1nc2c(c(=O)[nH]1)CCN(C(=O)c1[nH]nc3c1CC(C)CC3)C2 (stereo not given) | 13.4%
O=C(C1CCOCC1)N1CCO[C@H]2[C@H](OCc3ccncc3)CC[C@@H]21 | -2.53%
O=C(N[C@@H]1CN(Cc2ccco2)[C@@H]2CCCO[C@@H]21)c1cscn1 | -105%
CCc1nc(C2CCCN2CCCSC)no1 (stereo not given) | -6.57%
Cc1cnn(CC2CCCN2c2ncnc3ccccc23)c1 (stereo not given) | 46.8%
CN1N=C(C(=O)N2CCCC(CCc3ccccc3)C2)CCC1=O (stereo not given) | -10.5%
O=C(Nc1ccnc(OC2CCOC2)c1)c1cccs1 (stereo not given) | 5.42%
CC(C)c1cc(C(=O)NCCc2nc3c(s2)CCC3)n(C)n1 | 54.2%
O=C(N[C@@H]1CN(Cc2ccsc2)[C@@H]2CCCO[C@@H]21)C1CC1 | -5.47%
COc1ccc(Br)c(NC(=O)NCc2cnn(C)c2)c1 | 6.91%
O=C(c1[nH]nc(C2CC2)c1Cl)N1CCN(S(=O)(=O)c2ccccc2)CC1 | 16%
COCCn1c2c(ccc1=O)CCN(Cc1ccoc1)CC2 | -134%
Cn1cnnc1CNC(=O)c1ccc(Br)cc1O | -4.06%
Cc1csc2ncnc(N3CCC(Cn4cc(C(C)(C)N)nn4)CC3)c12 | 25.5%
Cc1ccc(C(=O)N2CCCC(c3[nH]ncc3S(C)(=O)=O)C2)s1 (stereo not given) | -10.6%
